How the values were obtained:
Type in all cases: biochemical
[1] = molecular target: recombinant HDAC1 (Homo sapiens, UniProt Q13547); assay: Recombinant HDAC activity assay; conditions: 2 h, read-out: % HDAC activity, Class I HDACs, 1
[2] = molecular target: recombinant HDAC9 (Homo sapiens, UniProt Q9UKV0); assay: Recombinant HDAC activity assay; conditions: 2 h, read-out: % HDAC activity, Class IIa HDACs, 9
[3] = molecular target: T1, recombinant HDAC8 (Homo sapiens, UniProt Q9BY41); assay: Recombinant HDAC activity assay; conditions: 2 h, read-out: % HDAC activity, Class I HDACs, 8
T1 sequence (Q9BY41 1-377): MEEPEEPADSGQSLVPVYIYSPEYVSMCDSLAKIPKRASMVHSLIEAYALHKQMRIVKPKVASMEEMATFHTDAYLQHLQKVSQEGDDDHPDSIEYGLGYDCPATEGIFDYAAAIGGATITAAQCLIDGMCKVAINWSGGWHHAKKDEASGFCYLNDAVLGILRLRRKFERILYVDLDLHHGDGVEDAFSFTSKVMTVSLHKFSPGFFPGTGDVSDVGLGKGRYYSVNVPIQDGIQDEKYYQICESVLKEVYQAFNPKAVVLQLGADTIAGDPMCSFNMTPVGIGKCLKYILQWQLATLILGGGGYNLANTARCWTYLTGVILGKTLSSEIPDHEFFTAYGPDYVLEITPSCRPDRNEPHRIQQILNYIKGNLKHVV

[4] = molecular target: recombinant HDAC3 (Homo sapiens, UniProt O15379); assay: Recombinant HDAC activity assay; conditions: 2 h, read-out: % HDAC activity, Class I HDACs, 3
Sequence of recombinant HDAC3 (O15379 whole entry): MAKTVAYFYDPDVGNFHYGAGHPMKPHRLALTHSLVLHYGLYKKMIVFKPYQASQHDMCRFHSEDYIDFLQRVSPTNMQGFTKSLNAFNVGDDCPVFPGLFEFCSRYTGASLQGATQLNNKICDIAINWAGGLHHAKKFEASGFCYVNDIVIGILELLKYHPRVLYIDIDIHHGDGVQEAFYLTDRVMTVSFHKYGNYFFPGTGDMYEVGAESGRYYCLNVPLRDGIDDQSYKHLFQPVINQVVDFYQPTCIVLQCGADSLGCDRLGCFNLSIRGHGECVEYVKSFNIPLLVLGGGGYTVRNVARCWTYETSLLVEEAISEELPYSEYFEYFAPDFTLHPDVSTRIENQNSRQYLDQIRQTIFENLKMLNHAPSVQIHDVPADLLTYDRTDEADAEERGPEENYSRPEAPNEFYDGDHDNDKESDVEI
Sequence of recombinant HDAC3 (Q9Y618 395-489 partner limits assumed): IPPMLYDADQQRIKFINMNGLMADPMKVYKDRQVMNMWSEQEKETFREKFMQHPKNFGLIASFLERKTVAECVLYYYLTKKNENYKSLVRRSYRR

[5] = tested on: HDAC activity in bovine cardiac tissue; assay: Natural product library screen with class-selective HDAC substrates; conditions: 2 hours treatment
Summary of the method: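 The screen covered 131 natural compounds against bovine cardiac tissue lysate at 30 µg protein/well in PBS (pH 7.4 lysis buffer with Triton X-100 and NaCl). Test compound for 2 h, then separate class I, IIa or IIb fluorogenic acyl-lysine-AMC substrates for 2 h at 37 °C. Developer (Triton X-100, 3 µM TSA, 0.75 mg/ml trypsin) for 20 min; fluorescence read at 360/460 nm.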

[6] = molecular target: T2, recombinant HDAC6 (Homo sapiens, UniProt Q9UBN7); assay: Recombinant HDAC activity assay; conditions: 2 h, read-out: % HDAC activity, Class IIb HDACs, 6
T2 sequence (Q9UBN7 1-1215): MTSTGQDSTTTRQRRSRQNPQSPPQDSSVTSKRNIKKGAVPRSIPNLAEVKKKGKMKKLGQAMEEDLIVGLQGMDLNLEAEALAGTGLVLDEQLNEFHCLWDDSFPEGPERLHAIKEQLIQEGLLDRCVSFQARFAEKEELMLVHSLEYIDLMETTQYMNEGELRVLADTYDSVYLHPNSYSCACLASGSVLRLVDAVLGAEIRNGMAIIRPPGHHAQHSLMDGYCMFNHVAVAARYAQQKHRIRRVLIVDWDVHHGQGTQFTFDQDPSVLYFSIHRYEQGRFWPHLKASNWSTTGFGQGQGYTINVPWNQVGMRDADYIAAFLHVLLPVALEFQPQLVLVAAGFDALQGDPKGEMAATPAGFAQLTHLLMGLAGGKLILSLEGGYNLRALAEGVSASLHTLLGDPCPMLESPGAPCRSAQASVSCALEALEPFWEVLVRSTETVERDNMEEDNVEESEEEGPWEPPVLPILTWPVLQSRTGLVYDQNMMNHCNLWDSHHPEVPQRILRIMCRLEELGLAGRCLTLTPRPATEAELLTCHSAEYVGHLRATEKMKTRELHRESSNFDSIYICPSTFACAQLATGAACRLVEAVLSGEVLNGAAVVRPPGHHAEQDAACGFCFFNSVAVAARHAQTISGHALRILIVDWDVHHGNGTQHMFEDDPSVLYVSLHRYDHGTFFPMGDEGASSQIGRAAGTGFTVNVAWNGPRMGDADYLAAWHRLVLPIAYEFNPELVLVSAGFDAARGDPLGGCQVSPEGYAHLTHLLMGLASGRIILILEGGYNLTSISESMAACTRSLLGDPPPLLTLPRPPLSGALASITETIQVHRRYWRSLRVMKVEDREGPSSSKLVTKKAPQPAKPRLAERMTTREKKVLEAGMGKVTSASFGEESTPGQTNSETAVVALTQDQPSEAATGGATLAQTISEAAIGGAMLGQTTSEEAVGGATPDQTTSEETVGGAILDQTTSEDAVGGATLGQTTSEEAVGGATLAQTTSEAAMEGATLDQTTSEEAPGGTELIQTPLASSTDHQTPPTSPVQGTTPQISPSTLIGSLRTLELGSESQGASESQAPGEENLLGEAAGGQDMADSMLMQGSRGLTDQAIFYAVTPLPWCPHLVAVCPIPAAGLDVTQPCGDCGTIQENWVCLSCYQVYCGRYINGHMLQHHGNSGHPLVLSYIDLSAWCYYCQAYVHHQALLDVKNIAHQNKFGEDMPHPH

[7] = molecular target: recombinant HDAC2 (Homo sapiens, UniProt Q92769); assay: Recombinant HDAC activity assay; conditions: 2 h, read-out: % HDAC activity, Class I HDACs, 2
Sequence of recombinant HDAC2 (Q92769 whole entry): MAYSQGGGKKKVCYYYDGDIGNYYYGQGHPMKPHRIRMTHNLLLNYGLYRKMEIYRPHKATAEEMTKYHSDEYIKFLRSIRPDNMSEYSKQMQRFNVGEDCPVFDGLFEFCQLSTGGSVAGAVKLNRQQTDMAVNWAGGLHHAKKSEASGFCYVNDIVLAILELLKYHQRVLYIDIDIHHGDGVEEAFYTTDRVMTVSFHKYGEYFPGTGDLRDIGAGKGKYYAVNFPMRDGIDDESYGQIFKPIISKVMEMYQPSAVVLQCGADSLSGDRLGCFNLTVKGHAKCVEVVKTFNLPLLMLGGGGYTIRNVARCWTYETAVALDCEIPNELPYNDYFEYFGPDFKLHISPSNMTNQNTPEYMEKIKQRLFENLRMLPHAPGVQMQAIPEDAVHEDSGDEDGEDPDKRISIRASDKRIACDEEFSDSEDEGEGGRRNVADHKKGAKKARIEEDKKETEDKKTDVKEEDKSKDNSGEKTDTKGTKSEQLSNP

Sequence of recombinant HDAC1 (Q13547 whole entry): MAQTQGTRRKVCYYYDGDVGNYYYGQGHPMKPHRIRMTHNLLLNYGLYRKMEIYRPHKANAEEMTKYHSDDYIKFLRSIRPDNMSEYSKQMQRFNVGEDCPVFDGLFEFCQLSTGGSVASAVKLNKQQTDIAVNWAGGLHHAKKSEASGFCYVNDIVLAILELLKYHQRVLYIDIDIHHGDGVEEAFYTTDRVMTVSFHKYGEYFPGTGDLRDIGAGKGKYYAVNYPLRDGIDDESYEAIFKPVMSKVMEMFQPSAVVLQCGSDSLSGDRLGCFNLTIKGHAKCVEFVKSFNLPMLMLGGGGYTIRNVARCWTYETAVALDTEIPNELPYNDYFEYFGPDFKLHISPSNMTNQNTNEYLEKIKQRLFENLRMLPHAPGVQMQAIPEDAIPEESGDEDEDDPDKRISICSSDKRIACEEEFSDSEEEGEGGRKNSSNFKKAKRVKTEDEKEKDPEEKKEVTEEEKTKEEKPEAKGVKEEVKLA
Sequence of recombinant HDAC9 (Q9UKV0 whole entry): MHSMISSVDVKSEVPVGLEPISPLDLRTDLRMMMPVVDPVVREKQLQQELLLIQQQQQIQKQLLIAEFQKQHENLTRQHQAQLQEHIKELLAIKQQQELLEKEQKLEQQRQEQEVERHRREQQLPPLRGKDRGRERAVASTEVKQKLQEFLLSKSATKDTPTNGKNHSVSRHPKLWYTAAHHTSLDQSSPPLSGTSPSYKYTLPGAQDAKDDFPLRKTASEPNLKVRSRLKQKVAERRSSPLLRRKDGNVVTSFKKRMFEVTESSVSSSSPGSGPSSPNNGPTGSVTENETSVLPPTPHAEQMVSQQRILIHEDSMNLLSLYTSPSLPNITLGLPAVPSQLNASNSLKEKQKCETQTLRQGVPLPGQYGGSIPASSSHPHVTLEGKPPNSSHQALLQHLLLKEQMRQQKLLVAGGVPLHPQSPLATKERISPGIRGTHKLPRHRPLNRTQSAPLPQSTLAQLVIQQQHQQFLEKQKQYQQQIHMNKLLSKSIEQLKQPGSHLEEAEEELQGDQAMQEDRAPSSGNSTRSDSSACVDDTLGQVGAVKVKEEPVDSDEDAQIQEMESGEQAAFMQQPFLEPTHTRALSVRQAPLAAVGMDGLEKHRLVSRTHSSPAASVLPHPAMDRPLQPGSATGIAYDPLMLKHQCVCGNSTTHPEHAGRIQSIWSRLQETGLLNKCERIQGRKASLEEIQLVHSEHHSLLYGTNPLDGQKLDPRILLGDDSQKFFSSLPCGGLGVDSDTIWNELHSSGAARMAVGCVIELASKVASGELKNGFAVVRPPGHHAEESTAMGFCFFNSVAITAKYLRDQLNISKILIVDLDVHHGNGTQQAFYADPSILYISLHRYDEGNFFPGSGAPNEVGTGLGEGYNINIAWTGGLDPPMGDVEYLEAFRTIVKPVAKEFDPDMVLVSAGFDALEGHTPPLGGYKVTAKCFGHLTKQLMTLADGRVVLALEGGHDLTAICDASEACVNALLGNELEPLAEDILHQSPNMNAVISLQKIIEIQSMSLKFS

## Cc1cc(O)c2c(c1)C(=O)c1cc(O)cc(O)c1C2=O [Emodin]
[1]
  remaining activity at 50 µM: 35.8%
[2]
  remaining activity at 50 µM: 34.7%
[3]
  remaining activity at 50 µM: 32.3%
[4]
  remaining activity at 50 µM: 35.1%
[5]
  catalytic HDAC activity across class I, IIa and IIb substrates, effect in words: dose-dependent pan-HDAC inhibition
[6]
  remaining activity at 50 µM: 38.8%
[7]
  remaining activity at 50 µM: 35%

— publication PMC5508980 (Molecular nutrition & food research, 2017)
